From ChEMBL document CHEMBL3992529, “Total Syntheses and Biological Activities of Vinylamycin Analogues” (J Med Chem, 2017)
In brackets after ≈: the same amount, converted by molar mass. Counter-ions that a name gives are not always drawn. Activity calls are given as the source filed them. The calls are words filed in the database; no cut-off is given here.

How the values were obtained:
[1] = tested on: MCF7; assay: Cytotoxicity against human MCF7 cells incubated for 72 hrs under hypoxic condition by MTT assay; type: functional, cell-based; details: MCF7, 72 h
How it was run: (§1)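 MCF-7 cells seeded at 2 × 10^4 cells/100 µL in duplicate and preincubated 24 h. Serial dilutions added, then 72 h at 20% O2 (normoxia) or 1% O2 (hypoxia, modular chamber). Viability by MTT under normoxia. Values are mean ± SD of three independent experiments.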

[2] = tested on: MCF7; assay: Cytotoxicity against human MCF7 cells incubated for 72 hrs under normoxic condition by MTT assay; type: functional, cell-based; details: MCF7, 72 h; how it was run: as §1
[3] = tested on: K562; assay: Cytotoxicity against human K562 cells measured after 72 hrs by MTT assay; type: functional, cell-based; details: K562, 72 h
[4] = tested on: MCF7; assay: Selectivity index, ratio of IC50 for human MCF7 cells under hypoxic condition to IC50 for human MCF7 cells under normoxic condition; type: functional
How it was run: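 Index computed as IC50(hypoxia)/IC50(normoxia) in MCF-7 cells, each from a 72 h MTT assay at 1% or 20% O2.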

[5] = Stability of the compound at -20 degreeC incubated for one month; type: physicochemical; details: 730.5 h
[6] = Half life in Sprague-Dawley rat plasma at 1 mg/ml by HPLC analysis; type: ADME, cell-free
How it was run: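 SD rat plasma diluted to 50% in water, prewarmed to 37 °C. 40 µL of a 1 mg/mL ACN stock added per 1 mL plasma. Samples taken at 0–1440 min, proteins precipitated with ACN containing internal standard, centrifuged. Supernatant quantified by C18 HPLC using the internal standard method.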

[7] = tested on: Staphylococcus aureus; assay: Antibacterial activity against Staphylococcus aureus measured after 24 hrs by turbidimetric based microdilution method; type: functional
How it was run: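 S. aureus grown 18 h at 37 °C in MH broth, diluted 50-fold and regrown to OD600 0.8–1.0, then diluted ten-fold serially to about 1 × 10^4 CFU/mL. Compounds two-fold serially diluted, 64 to 0.0625 µg/mL. MIC read by visual turbidity after 24 h at 37 °C.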

[8] = Toxicity in wild-type zebrafish AB assessed as mortality at 4 ug/ml; design: species or system Danio rerio; details: in vivo
How it was run: (§2)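 Wild-type AB zebrafish were randomly allocated to wells, 30 fish per well, and exposed to the test agent at a range of concentrations.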

[9] = tested on: K562; assay: Cytotoxicity against CM-Dil-labeled human K562 cells xenografted in wild-type zebrafish AB assessed as cell growth inhibition at 16.7 ug/ml measured after 2 days by fluorescence microscopic method relative to control; type: functional
How it was run: (§3)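 Wild-type AB zebrafish at 2 dpf yolk-injected with about 200 CM-DiI-labelled K562 cells, held at 35 °C to 3 dpf. Single waterborne dose in 0.1% DMSO aqueous solution, 30 fish per well. Then 2 days at 35 °C. 10 fish imaged by fluorescence microscopy and tumour-cell fluorescence intensity compared with vehicle control.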

[10] = Toxicity in wild-type zebrafish AB assessed as mortality at 20 ug/ml; design: species or system Danio rerio; details: in vivo; how it was run: as §2
[11] = tested on: K562; assay: Induction of apoptosis in human K562 cells at 0.5 to 2 uM measured after 24 to 48 hrs by Annexin V-FITC/propidium iodide staining based flow cytometry; type: functional, cell-based
How it was run: (§4)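 K562 cells seeded at 1 × 10^5 per well and treated 24 h and 48 h. Cells washed in PBS, resuspended in binding buffer, stained in the dark with annexin V-FITC and PI for 15 min, then analysed by flow cytometry within 1 h. Values are mean ± SD of three independent experiments.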

[12] = species on record: Danio rerio; assay: (§5) Toxicity in wild-type zebrafish AB assessed as mortality at 100 ug/ml; details: in vivo; how it was run: as §2
[13] = Toxicity in wild-type zebrafish AB assessed as mortality at 0.8 ug/ml; design: species or system Danio rerio; details: in vivo; how it was run: as §2
[14] = tested on: K562; assay: Cytotoxicity against CM-Dil-labeled human K562 cells xenografted in wild-type zebrafish AB assessed as cell growth inhibition at 5.6 ug/ml measured after 2 days by fluorescence microscopic method relative to control; type: functional; how it was run: as §3
[15] = tested on: K562; assay: Cytotoxicity against CM-Dil-labeled human K562 cells xenografted in wild-type zebrafish AB assessed as cell growth inhibition at 50 ug/ml measured after 2 days by fluorescence microscopic method relative to control; type: functional; how it was run: as §3
[16] = Toxicity in wild-type zebrafish AB assessed as mortality at 50 ug/ml; design: species or system Danio rerio; details: in vivo; how it was run: as §2
[17] = tested on: K562; assay: Potency index, ratio of vinylamycin IC50 to compound IC50 for human K562 cells; type: functional
[18] = tested on: K562; assay: Induction of apoptosis in human K562 cells at 5 to 15 uM measured after 24 to 48 hrs by Annexin V-FITC/propidium iodide staining based flow cytometry; type: functional, cell-based; how it was run: as §4
[19] = Stability of the compound at -20 degreeC incubated for 3 days; type: physicochemical; details: 72 h
[20] = as §5; design: species or system Danio rerio; details: AB wild-type, in vivo; how it was run: as §2

| Structure (SMILES) | IC50 [1] [µM] | IC50 [2] [µM] | IC50 [3] [µM] | Ratio IC50 [4] | Stability [5] | other results |
| --- | --- | --- | --- | --- | --- | --- |
| C=C1/C=C/C(=O)N[C@@H](C)C(=O)N[C@H](C(C)C)C(=O)O[C@@H]([C@H](C)CCCCCC)[C@H](CCOCc2ccc(OC)cc2)C(=O)N1 | 7.98 | 10.1 | 4.6 | 0.79 | Stable | – |
| C=C1/C=C/C(=O)N[C@H](C)C(=O)N[C@@H](C(C)C)C(=O)O[C@@H]([C@H](C)CCCCCC)[C@H](CCO[Si](c2ccccc2)(c2ccccc2)C(C)(C)C)C(=O)N1 | 6.81 | 6.26 | 0.64 | 1.09 | Stable | half-life at 1 mg/ml [6]: 14.3 h; MIC [7]: > 64 µg/mL; mortality at 4 ug/ml [8]: 0%; growth inhibition (GI) [9]: 70%; mortality at 20 ug/ml [10]: 0%; Activity [11]: Active; mortality [12]: Nd(Insoluble); mortality at 0.8 ug/ml [13]: 0%; growth inhibition (GI) [14]: 66%; growth inhibition (GI) [15]: 75%; mortality at 50 ug/ml [16]: 0% |
| CCCCCC[C@@H](C)[C@@H]1OC(=O)[C@H](C(C)C)NC(=O)[C@@H](C)NC(=O)/C=C/[C@H](CO)NC(=O)[C@H]1CCOCc1ccccc1 | – | – | 33.6 | – | Stable | – |
| C=C1/C=C/C(=O)N[C@H](C)C(=O)N[C@@H](C(C)C)C(=O)O[C@@H]([C@H](C)CCCCCC)[C@H](CCOC(=O)C23CC4CC(CC(C4)C2)C3)C(=O)N1 | – | – | 7.72 | – | Stable | – |
| C=C1/C=C/C(=O)NCC(=O)N[C@@H](C(C)C)C(=O)O[C@@H]([C@H](C)CCCCCC)[C@H](CCO[Si](c2ccccc2)(c2ccccc2)C(C)(C)C)C(=O)N1 | 4.69 | 3.49 | 2.31 | 1.34 | Stable | Ratio IC50 [17]: 2 |
| Cc1ccc(NC(=O)c2ccc(CN3CCN(C)CC3)cc2)cc1Nc1nccc(-c2cccnc2)n1 [IMATINIB MESYLATE] | – | – | 0.31 | – | – | – |
| Nc1ccn([C@@H]2O[C@H](CO)[C@@H](O)C2(F)F)c(=O)n1 [GEMCITABINE] | 8.9 | 0.57 | – | 15.6 | – | – |
| C=C1/C=C/C(=O)NC(C)C(=O)NC(C(C)C)C(=O)O[C@@H]([C@H](C)CCCCCC)[C@H](CCOCc2ccccc2)C(=O)N1 (single isomer, unassigned) | – | – | 3.06 | – | Stable | – |
| C=C1/C=C/C(=O)N(C)CC(=O)N[C@@H](C(C)C)C(=O)O[C@@H]([C@H](C)CCCCCC)[C@H](CCO[Si](c2ccccc2)(c2ccccc2)C(C)(C)C)C(=O)N1 | – | – | 0.4 | – | Stable | half-life at 1 mg/ml [6]: 20.1 h; MIC [7]: > 64 µg/mL |
| C=C1/C=C/C(=O)N[C@H](C)C(=O)N[C@@H](C(C)C)C(=O)O[C@@H]([C@H](C)CCCCCC)[C@H](CCOC(=O)[C@H](Cc2ccccc2)NC(=O)OC(C)(C)C)C(=O)N1 | – | – | 5.95 | – | Stable | – |
| C#CCCCCCCCCC(=O)OCC[C@@H]1C(=O)NC(=C)/C=C/C(=O)N[C@H](C)C(=O)N[C@@H](C(C)C)C(=O)O[C@H]1[C@H](C)CCCCCC | – | – | 4.41 | – | Stable | MIC [7]: > 64 µg/mL; Activity [18]: Active |
| C=C1/C=C/C(=O)N[C@H](C)C(=O)N[C@@H](C(C)C)C(=O)O[C@@H]([C@H](C)CCCCCC)[C@H](CCOC(=O)CP(=O)(OCC)OCC)C(=O)N1 | – | – | 7.9 | – | Stable | – |
| C=C1/C=C/C(=O)N[C@@H](C)C(=O)N[C@H](C(C)C)C(=O)O[C@H]([C@@H](C)CCCCCC)[C@@H](CCO)C(=O)N1 | 9.17 | 12.3 | 4.86 | 0.74 | – | half-life at 1 mg/ml [6]: 0.54 h; MIC [7]: 8 µg/mL (≈ 16.2 µM); Stability [19]: Unstable |
| C#CCCCCCCCCC(=O)OCC[C@@H]1C(=O)N[C@@H](CO)/C=C/C(=O)N[C@H](C)C(=O)N[C@@H](C(C)C)C(=O)O[C@H]1[C@H](C)CCCCCC | – | – | 17.9 | – | Stable | – |
| C#CCCCC(=O)OCC[C@@H]1C(=O)NC(=C)/C=C/C(=O)N[C@H](C)C(=O)N[C@@H](C(C)C)C(=O)O[C@H]1[C@H](C)CCCCCC | – | – | 8 | – | Stable | – |
| C=C1/C=C/C(=O)N[C@H](C)C(=O)N[C@@H](C(C)C)C(=O)O[C@@H]([C@H](C)CCCCCC)[C@H](CCOC(=O)CC(c2ccccc2)(c2ccccc2)c2ccccc2)C(=O)N1 | – | – | 3.79 | – | Stable | – |
| CCCCCC[C@@H](C)[C@@H]1OC(=O)[C@H](C(C)C)NC(=O)[C@@H](C)NC(=O)/C=C/[C@H](CO)NC(=O)[C@H]1CCOCc1ccc(OC)cc1 | – | – | 21.4 | – | Stable | – |
| C=C1/C=C/C(=O)N[C@@H](C)C(=O)N[C@H](C(C)C)C(=O)OC([C@@H](C)CCC)[C@@H](CCOCc2ccc(OC)cc2)C(=O)N1 (single isomer, unassigned) | – | – | 13.7 | – | Stable | – |
| C=C1/C=C/C(=O)N(C)CC(=O)N[C@@H]([C@H](O)C(=O)OC)C(=O)O[C@@H]([C@H](C)CCCCCCCCCCCC(C)C)[C@H](C)C(=O)N1 | 0.12 | 0.32 | – | 0.38 | – | – |
| Cc1ccc(NC(=O)c2ccc(CN3CCN(C)CC3)cc2)cc1Nc1nccc(-c2cccnc2)n1 [IMATINIB] | – | – | – | – | – | mortality at 4 ug/ml [8]: 0%; mortality at 20 ug/ml [10]: 0%; mortality at 100 ug/ml [20]: 100%; mortality at 0.8 ug/ml [13]: 0%; growth inhibition (GI) [15]: 71%; mortality at 50 ug/ml [16]: 0% |
| C=C1/C=C/C(=O)N[C@H](C)C(=O)N[C@@H](C(C)C)C(=O)O[C@@H]([C@H](C)CCCCCC)[C@H](CCOC(=O)OC(C)(C)C)C(=O)N1 | – | – | 5.43 | – | Stable | – |
| C=C1/C=C/C(=O)N[C@@H](C)C(=O)N[C@H](C(C)C)C(=O)O[C@H]([C@@H](C)CCCCCC)[C@@H](CCO[Si](c2ccccc2)(c2ccccc2)C(C)(C)C)C(=O)N1 | 7.02 | 5.11 | 1.27 | 1.37 | Stable | Ratio IC50 [17]: 4 |
| C=C1/C=C/C(=O)N[C@@H](C)C(=O)N[C@H](C(C)C)C(=O)O[C@H]([C@H](C)CCCCCC)[C@@H](CCO[Si](c2ccccc2)(c2ccccc2)C(C)(C)C)C(=O)N1 | 2.69 | 2.98 | 1.78 | 0.9 | Stable | Ratio IC50 [17]: 3 |
| C=C1/C=C/C(=O)N[C@H](C)C(=O)N[C@@H](C(C)C)C(=O)O[C@@H]([C@H](C)CCCCCC)[C@H](CCOCc2ccc(OC)cc2)C(=O)N1 | – | – | 2.49 | – | Stable | – |
| C=C1/C=C/C(=O)N[C@@H](C)C(=O)N[C@H](C(C)C)C(=O)O[C@H]([C@@H](C)CCC)[C@@H](CCO)C(=O)N1 | > 20 | > 20 | > 50 | – | – | – |
| C=C1/C=C/C(=O)N[C@H](C)C(=O)N[C@@H](C(C)C)C(=O)O[C@@H]([C@H](C)CCCCCC)[C@H](CCOC(=O)CCCCCCCCCCCCCCCCC)C(=O)N1 | – | – | > 50 | – | Stable | – |
| C=C1/C=C/C(=O)N[C@@H](C)C(=O)N[C@H](C(C)C)C(=O)O[C@@H]([C@H](C)CCCCCC)[C@H](CCO[Si](c2ccccc2)(c2ccccc2)C(C)(C)C)C(=O)N1 | 2.93 | 3.75 | 0.88 | 0.78 | Stable | – |
| O=C(O)c1cn(C2CC2)c2cc(N3CCNCC3)c(F)cc2c1=O [CIPROFLOXACIN] | – | – | – | – | – | MIC [7]: 0.5 µg/mL (≈ 1.51 µM) |
| C=C1/C=C/C(=O)N(C)CC(=O)N[C@@H]([C@H](O)C(N)=O)C(=O)O[C@@H]([C@H](C)CCCCCCCCCCCC(C)C)[C@H](C)C(=O)N1 | 0.08 | 0.3 | – | 0.27 | – | – |
